In ChEMBL document CHEMBL5357066, “Development of Novel Membrane Disrupting Lipoguanidine Compounds Sensitizing Gram-Negative Bacteria to Antibiotics” (ACS Med Chem Lett, 2024):

Tested on: Pseudomonas aeruginosa
Test: Synergistic antibacterial activity against Pseudomonas aeruginosa PAO1 assessed as bacterial growth inhibition incubated for overnight in presence of […] by microbroth dilution method relative to control
Assay type: functional
Settings: not given
How it was run: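 Fixed-concentration combination MIC in TSB. The first agent was set in a two-fold dilution series (100 µL/well), then 50 µL/well of the second agent at a fixed concentration was added; PMBN was fixed at 30 µg/mL. Bacteria at OD 0.02 (50 µL) went into 150 µL of compounds, overnight at 37 °C. MIC was the lowest concentration without visible growth (<0.1 OD600).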

| SMILES | inhibition (INH) [%] |
| --- | --- |
| CCCCCCCCCCNC(=N)NCCCCN | <20 |
| CCCCCCCC/C=C\CCCCCCCCNC(=N)NCCCCN | <20 |
| CCCCCCCCCCCCNC(=N)NCCCCN | <20 |

Tested on: Klebsiella pneumoniae
Test: Synergistic antibacterial activity against Klebsiella pneumoniae M6 assessed as bacterial growth inhibition incubated for overnight in presence of PBMN by microbroth dilution method relative to control
Assay type: functional
Settings: not given
How it was run: (§1)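 Adapted broth microdilution in TSB. The test compound was in a 2-fold dilution series, with PMBN added at a fixed 30 µg/mL. Bacteria at OD 0.02 were added, and plates were incubated overnight at 37 °C. Growth/no growth was read as for the MIC (<0.1 OD600).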

| SMILES | inhibition (INH) [%] |
| --- | --- |
| CCCCCCCCCCNC(=N)NCCCCN | <20 |
| CCCCCCCC/C=C\CCCCCCCCNC(=N)NCCCCN | <20 |
| CCCCCCCCCCCCNC(=N)NCCCCN | <20 |

Tested on: Acinetobacter baumannii
Test: Synergistic antibacterial activity against Acinetobacter baumannii AYE assessed as fold change in novobiocin MIC at <=0.25 times MIC incubated for overnight by microbroth dilution checkerboard assay relative to novobiocin alone
Assay type: functional
Settings: not given
How it was run: (§2)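 Checkerboard microdilution under MIC conditions (TSB, overnight, 37 °C). Two-fold series of each agent were combined on one plate before bacteria were added, and single-agent MICs were measured on the same plate. FIC = sum of combination MIC/alone MIC for each agent, taken from the most synergistic well. Three independent repeats, mean ± SD. ≤0.5 was taken as strong synergy and 0.5–<1 as weak.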

| SMILES | fold change (FC) |
| --- | --- |
| CCCCCCCCCCNC(=N)NCCCCN | >=4 |
| CCCCCCCC/C=C\CCCCCCCCNC(=N)NCCCCN | >=4 |

Tested on: Cell membrane
Test: Induction of outer membrane permeabilization in Escherichia coli NCTC 12923 assessed as increase fluorescence intensity by measuring NPN uptake factor measured immediately for 2 hrs by fluorescence based analysis
Assay type: subcellular
Settings: not given
How it was run: (§3)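 NPN outer-membrane uptake. Overnight TSB cultures (37 °C, 200 rpm) were subcultured 1:20 for 2 h to mid-log, washed, and resuspended in 5 mM HEPES with 5 mM glucose, pH 7.2. Cells were mixed with assay buffer containing 10 µM NPN, then with compound, polymyxin B (positive control) or buffer. Fluorescence (ex 350, em 420 nm) was monitored immediately for 2 h.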

| SMILES | Activity |
| --- | --- |
| CCCCCCCCCCNC(=N)NCCCCN | > 1 |

Tested on: Klebsiella pneumoniae
Test: Synergistic antibacterial activity against Klebsiella pneumoniae NCTC 13368 assessed as bacterial growth inhibition incubated for overnight in presence of PBMN by microbroth dilution method relative to control
Assay type: functional
Settings: not given
How it was run: as §1

| SMILES | inhibition (INH) [%] |
| --- | --- |
| CCCCCCCCCCNC(=N)NCCCCN | <20 |
| CCCCCCCC/C=C\CCCCCCCCNC(=N)NCCCCN | <20 |
| CCCCCCCCCCCCNC(=N)NCCCCN | <20 |

Tested on: Acinetobacter baumannii
Test: Synergistic antibacterial activity against Acinetobacter baumannii ATCC 17978 assessed as fold change in novobiocin MIC at <=0.25 times MIC incubated for overnight by microbroth dilution checkerboard assay relative to novobiocin alone
Assay type: functional
Settings: not given
How it was run: as §2

| SMILES | fold change (FC) |
| --- | --- |
| CCCCCCCCCCNC(=N)NCCCCN | >=4 |
| CCCCCCCC/C=C\CCCCCCCCNC(=N)NCCCCN | >=4 |

Tested on: Pseudomonas aeruginosa
Test: Synergistic antibacterial activity against Pseudomonas aeruginosa NCTC 13437 assessed as novobiocin MIC at <=0.25 times MIC incubated for overnight by microbroth dilution checkerboard assay
Assay type: functional
Settings: not given
How it was run: (§4)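 Checkerboard microdilution in Tryptic Soy Broth, run like the MIC assay. Overnight TSB cultures were back-diluted to OD 0.01 and added 1:1 to the combined two-fold series of both agents, then incubated overnight at 37 °C. Growth/no-growth was called at <0.1 OD600. MICs alone were read on the same plates. FIC index came from the most synergistic well; three independent repeats, mean ± SD.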

| SMILES | MIC [µg/mL] |
| --- | --- |
| CCCCCCCCCCNC(=N)NCCCCN | 8 |
| CCCCCCCC/C=C\CCCCCCCCNC(=N)NCCCCN | > 128 |

Tested on: Pseudomonas aeruginosa
Test: Synergistic antibacterial activity against Pseudomonas aeruginosa PAO1 assessed as novobiocin MIC at <=0.25 times MIC incubated for overnight by microbroth dilution checkerboard assay
Assay type: functional
Settings: not given
How it was run: as §4

| SMILES | MIC [µg/mL] |
| --- | --- |
| CCCCCCCCCCNC(=N)NCCCCN | 2 |
| CCCCCCCC/C=C\CCCCCCCCNC(=N)NCCCCN | > 128 |

Tested on: Cell membrane
Test: Induction of outer membrane permeabilization in Klebsiella pneumoniae NCTC 13368 assessed as increase fluorescence intensity by measuring NPN uptake factor measured immediately for 2 hrs by fluorescence based analysis
Assay type: subcellular
Settings: not given
How it was run: as §3

| SMILES | Activity |
| --- | --- |
| CCCCCCCCCCNC(=N)NCCCCN | > 1 |

Tested on: Klebsiella pneumoniae
Test: Synergistic antibacterial activity against […] Klebsiella pneumoniae M6 assessed as novobiocin MIC at <=0.25 times MIC incubated for overnight by microbroth dilution checkerboard assay
Assay type: functional
Settings: not given
How it was run: (§5)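 Checkerboard run under the MIC conditions (TSB, overnight, 37 °C). Antibiotic and lipoguanidine 2-fold series were combined on one plate before bacteria were added. Growth/no-growth was scored as for the MIC (<0.1 OD600). Single-agent MICs were measured on the same plates. Three independent repeats were done.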

| SMILES | MIC [µg/mL] |
| --- | --- |
| CCCCCCCCCCNC(=N)NCCCCN | 4 |
| CCCCCCCC/C=C\CCCCCCCCNC(=N)NCCCCN | 16 |

Tested on: Escherichia coli
Test: Synergistic antibacterial activity against Escherichia coli NCTC 12923 assessed as fold change in novobiocin MIC at <=0.25 times MIC incubated for overnight by microbroth dilution checkerboard assay relative to novobiocin alone
Assay type: functional
Settings: not given
How it was run: as §2

| SMILES | fold change (FC) |
| --- | --- |
| CCCCCCCCCCNC(=N)NCCCCN | >=4 |
| CCCCCCCC/C=C\CCCCCCCCNC(=N)NCCCCN | 0 |

Tested on: Klebsiella pneumoniae
Test: Synergistic antibacterial activity against Klebsiella pneumoniae M6 assessed as fold change in novobiocin MIC at <=0.25 times MIC incubated for overnight by microbroth dilution checkerboard assay relative to novobiocin alone
Assay type: functional
Settings: not given
How it was run: as §2

| SMILES | fold change (FC) |
| --- | --- |
| CCCCCCCCCCNC(=N)NCCCCN | >=4 |
| CCCCCCCC/C=C\CCCCCCCCNC(=N)NCCCCN | >=4 |

Tested on: Erythrocyte
Test: Hemolytic activity in human Red blood cells at 512 microg/ml measured after 1 hrs by absorbance based assay
Assay type: toxicity, cell-based
Settings: dose 512 µg/ml
How it was run: (§6)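 Titrations in PBS were incubated with freshly collected human red blood cells for 1 h at 37 °C. Controls were 0.1% Triton-X-100 (full lysis) and PBS alone (no lysis). After centrifugation, supernatant OD550 was read. % haemolysis = (AP−AB)/(AC−AB)×100. Data are means and standard error of three biological replicates.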

| SMILES | Activity |
| --- | --- |
| CCCCCCCC/C=C\CCCCCCCCNC(=N)NCCCCN | Toxic |
| CCCCCCCCCCCCNC(=N)NCCCCN | Toxic |

Tested on: Escherichia coli
Test: Synergistic antibacterial activity against Escherichia coli NCTC 12923 assessed as bacterial growth inhibition incubated for overnight in presence of PBMN by microbroth dilution method relative to control
Assay type: functional
Settings: not given
How it was run: as §1

| SMILES | inhibition (INH) [%] |
| --- | --- |
| CCCCCCCCCCNC(=N)NCCCCN | <20 |
| CCCCCCCC/C=C\CCCCCCCCNC(=N)NCCCCN | <20 |
| CCCCCCCCCCCCNC(=N)NCCCCN | <20 |

Tested on: not listed separately
Test: Hemolytic activity in human Red blood cells at 512 microg/ml measured after 1 hrs by absorbance based assay relative to control
Assay type: toxicity, cell-based, Erythrocyte
Settings: red blood cells (erythrocytes), at 512 µg/mL, read-out: Activity
How it was run: as §6

| SMILES | hemolysis at 1 h, 512 microg/ml [%] |
| --- | --- |
| CCCCCCCCCCNC(=N)NCCCCN | 8.2 |

Tested on: Pseudomonas aeruginosa
Test: Synergistic antibacterial activity against Pseudomonas aeruginosa PAO1 assessed as fold change in novobiocin MIC at <=0.25 times MIC incubated for overnight by microbroth dilution checkerboard assay relative to novobiocin alone
Assay type: functional
Settings: not given
How it was run: as §4

| SMILES | fold change (FC) |
| --- | --- |
| CCCCCCCCCCNC(=N)NCCCCN | >=4 |
| CCCCCCCC/C=C\CCCCCCCCNC(=N)NCCCCN | 0 |

Tested on: Acinetobacter baumannii
Test: Synergistic antibacterial activity against Acinetobacter baumannii ATCC 17978 assessed as novobiocin MIC at <=0.25 times MIC incubated for overnight by microbroth dilution checkerboard assay
Assay type: functional
Settings: not given
How it was run: as §2

| SMILES | MIC [µg/mL] |
| --- | --- |
| CCCCCCCCCCNC(=N)NCCCCN | 0.25 |
| CCCCCCCC/C=C\CCCCCCCCNC(=N)NCCCCN | ≤ 0.125 |

Tested on: Pseudomonas aeruginosa
Test: Synergistic antibacterial activity against Pseudomonas aeruginosa NCTC 13437 assessed as bacterial growth inhibition incubated for overnight in presence of PBMN by microbroth dilution method relative to control
Assay type: functional
Settings: not given
How it was run: as §1

| SMILES | inhibition (INH) [%] |
| --- | --- |
| CCCCCCCCCCNC(=N)NCCCCN | <20 |
| CCCCCCCC/C=C\CCCCCCCCNC(=N)NCCCCN | <20 |
| CCCCCCCCCCCCNC(=N)NCCCCN | <20 |

Tested on: Acinetobacter baumannii
Test: Synergistic antibacterial activity against Acinetobacter baumannii ATCC 17978 assessed as bacterial growth inhibition incubated for overnight in presence of PBMN by microbroth dilution method relative to control
Assay type: functional
Settings: not given
How it was run: as §1

| SMILES | inhibition (INH) [%] |
| --- | --- |
| CCCCCCCCCCNC(=N)NCCCCN | <20 |
| CCCCCCCC/C=C\CCCCCCCCNC(=N)NCCCCN | <20 |
| CCCCCCCCCCCCNC(=N)NCCCCN | <20 |

Tested on: Pseudomonas aeruginosa
Test: Synergistic antibacterial activity against Pseudomonas aeruginosa NCTC 13437 assessed as fold change in novobiocin MIC at <=0.25 times MIC incubated for overnight by microbroth dilution checkerboard assay relative to novobiocin alone
Assay type: functional
Settings: not given
How it was run: as §2

| SMILES | fold change (FC) |
| --- | --- |
| CCCCCCCCCCNC(=N)NCCCCN | >=4 |
| CCCCCCCC/C=C\CCCCCCCCNC(=N)NCCCCN | 0 |

Tested on: Klebsiella pneumoniae
Test: Synergistic antibacterial activity against Klebsiella pneumoniae NCTC 13368 assessed as fold change in novobiocin MIC at <=0.25 times MIC incubated for overnight by microbroth dilution checkerboard assay relative to novobiocin alone
Assay type: functional
Settings: not given
How it was run: as §2

| SMILES | fold change (FC) |
| --- | --- |
| CCCCCCCCCCNC(=N)NCCCCN | >=4 |
| CCCCCCCC/C=C\CCCCCCCCNC(=N)NCCCCN | 0 |

Tested on: Escherichia coli
Test: Synergistic antibacterial activity against Escherichia coli NCTC 12923 assessed as novobiocin MIC at <=0.25 times MIC incubated for overnight by microbroth dilution checkerboard assay
Assay type: functional
Settings: not given
How it was run: as §2

| SMILES | MIC [µg/mL] |
| --- | --- |
| CCCCCCCCCCNC(=N)NCCCCN | 0.5 |
| CCCCCCCC/C=C\CCCCCCCCNC(=N)NCCCCN | > 128 |

Tested on: Acinetobacter baumannii
Test: Synergistic antibacterial activity against Acinetobacter baumannii AYE assessed as novobiocin MIC at <=0.25 times MIC incubated for overnight by microbroth dilution checkerboard assay
Assay type: functional
Settings: not given
How it was run: as §2

| SMILES | MIC [µg/mL] |
| --- | --- |
| CCCCCCCCCCNC(=N)NCCCCN | ≤ 0.125 |
| CCCCCCCC/C=C\CCCCCCCCNC(=N)NCCCCN | ≤ 0.125 |

Tested on: Klebsiella pneumoniae
Test: Synergistic antibacterial activity against […] Klebsiella pneumoniae NCTC 13368 assessed as novobiocin MIC at <=0.25 times MIC incubated for overnight by microbroth dilution checkerboard assay
Assay type: functional
Settings: not given
How it was run: as §5

| SMILES | MIC [µg/mL] |
| --- | --- |
| CCCCCCCCCCNC(=N)NCCCCN | 16 |
| CCCCCCCC/C=C\CCCCCCCCNC(=N)NCCCCN | > 128 |
